Biological target: T1, OR8D1 (Homo sapiens) (UniProt Q8WZ84)
T1 sequence (whole entry): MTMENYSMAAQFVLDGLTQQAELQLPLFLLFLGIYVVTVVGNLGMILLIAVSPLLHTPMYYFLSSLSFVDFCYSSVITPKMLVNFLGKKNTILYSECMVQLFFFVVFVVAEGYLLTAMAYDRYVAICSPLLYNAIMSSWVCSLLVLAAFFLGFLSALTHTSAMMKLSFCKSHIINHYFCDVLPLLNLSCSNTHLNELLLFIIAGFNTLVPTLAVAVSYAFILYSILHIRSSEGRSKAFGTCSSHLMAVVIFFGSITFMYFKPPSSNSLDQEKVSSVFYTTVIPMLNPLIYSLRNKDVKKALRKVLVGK
Settings: stereoisomer not certain
How it was run: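 Assay methods differ from source to source, frequently being transient luciferase assays in mammalian cell lines. For each receptor–molecule pair, the label responsive (active) applies when the original authors judged the measured signal statistically different from baseline, and non-responsive (inactive) applies otherwise.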

Odorant receptor agonist call, inactive:
CCc1ccc(O)cc1, CCc1cccc(O)c1, CSCCCO, CC(C)c1ccc(C=O)cc1, Cc1occc1S, CCCCCCC(=O)[O-].[H+], CCOC(=O)CCC(C)C, CC(=O)C=CC1=C(C)CCCC1(C)C, C=CC(=C)CCC=C(C)C, CCOC(=O)C1CCCCC1, CCOC(C)=O, COc1cccc(OC)c1O, CCCCCCCCC1CCC(=O)O1 (configuration not stated), CCC=CCCC=O, CCCCCCCC1CCC(=O)O1 (configuration not stated), CCCCCC(=O)OCC, CC(C)(S)CCOC=O, Cc1ccc(O)cc1, COc1nccnc1C(C)C, CCC(C)C=O (configuration not stated), CC(C)CC=O, COC(=O)C=Cc1ccccc1, CCOC(=O)C(C)CC (configuration not stated), CC(=O)C1=NCCS1, CCC(S)C(C)=O (configuration not stated), C=C(C)C1CC=C(C)CC1 (configuration not stated), O=C(O)CCc1ccccc1, CC=CC(=O)C1=C(C)CCCC1(C)C, SCCc1ccccc1, CCC=CCCC=CC=O, CC(C)CCCCCCCCCCC=O, CC=Cc1ccc(OC)cc1, CCCCCCO, CCOC(=O)CC(C)C, CSC, CC1=CCC(C(C)(C)S)CC1 (configuration not stated), CCO
